Results: ChEMBL document CHEMBL4184124, “Progress in antischistosomal N,N'-diaryl urea SAR” (Bioorg Med Chem Lett, 2018)
Values after ≈ are worked out from the molar mass of the structure shown. Active and inactive are the calls of the source. The rule behind the calls is not given here.

What was measured:
[1] = Kinetic solubility of the compound in 0.01M HCl at pH 2 by nephelometric method; type: physicochemical; conditions: read-out: Kinetic_solubility
How it was run: (§1)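 DMSO stocks spiked into pH 6.5 phosphate buffer or 0.01 M HCl (approx. pH 2.0); nephelometry gave a solubility concentration range.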

[2] = Intrinsic clearance in human liver microsomes assessed per mg protein after 60 mins in presence of NADPH generating system; type: ADME, microsome; conditions: 1 h
[3] = Intrinsic clearance in mouse liver microsomes assessed per mg protein after 60 mins in presence of NADPH generating system; type: ADME, microsome; conditions: 1 h
Schistosoma mansoni [4] = assay: Antischistosomal activity against newly transformed stage of Schistosoma mansoni measured after 72 hrs by microscopic analysis; type: functional, organism-based
How it was run: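 Newly transformed schistosomula were first screened at 10 µM; compounds that killed them were then run as a concentration titration to derive IC50 values.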

Schistosoma mansoni [5] = assay: Antischistosomal activity against adult stage of Schistosoma mansoni measured after 72 hrs by microscopic analysis; type: functional, organism-based
Schistosoma mansoni [6] = assay: Antischistosomal activity against newly transformed stage of Schistosoma mansoni assessed as parasite death at 10 uM; type: functional, organism-based
How it was run: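 Newly transformed schistosomula exposed at 10 µM as a screen for killing; active compounds then titrated to give IC50.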

HFF = assay: Cytotoxicity against HFF; type: cell-based; conditions: Homo sapiens
U2OS = assay: Cytotoxicity against human U2OS cells; type: cell-based
HEK293 = assay: Cytotoxicity against HEK293 cells; type: cell-based; conditions: Homo sapiens
[7] = Cytotoxicity against human HC04 cells; type: cell-based
[8] = Drug uptake in Swiss mouse plasma at 100 mg/kg, po administered as single dose via gavage measured after 2 hrs by LC-MS analysis; type: ADME, organism-based; conditions: in vivo
How it was run: (§2)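 Single 100 mg/kg oral dose given to non-infected male Swiss outbred mice; plasma sampled over 48 h post-dose; n=2 mice per time point, mean values. AUC taken to last measured concentration.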

[9] = Plasma concentration in Swiss mouse at 100 mg/kg, po administered as single dose via gavage measured up to 48 hrs by LC-MS analysis; type: ADME, organism-based; how it was run: as §2
[10] = Cmax in Swiss mouse at 100 mg/kg, po administered as single dose via gavage by LC-MS analysis; type: ADME, organism-based; parameters: dose 100 mg/kg, route oral; conditions: in vivo; how it was run: as §2
[11] = Tmax in Swiss mouse at 100 mg/kg, po administered as single dose via gavage by LC-MS analysis; type: ADME, organism-based; conditions: in vivo; how it was run: as §2
[12] = Half-life in Swiss mouse at 100 mg/kg, po administered as single dose via gavage by LC-MS analysis; type: ADME, organism-based; conditions: in vivo; how it was run: as §2
[13] = AUC (0 to last) in Swiss mouse at 100 mg/kg, po administered as single dose via gavage by LC-MS analysis; type: ADME, organism-based; parameters: dose 100 mg/kg, time 0 - last, route oral; conditions: in vivo; how it was run: as §2
Schistosoma mansoni [14] = assay: Antischistosomal activity against Schistosoma mansoni cercariae infected in NMRI mouse assessed as reduction in worm burden at 100 mg/kg, po administered as single dose via gavage measured after 21 days relative to control; type: functional; parameters: scale not given: the % may be the effect or the level left
How it was run: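 Infected mice given a single 100 mg/kg oral dose; efficacy read as worm burden reduction (%).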

[15] = Octanol-[…] partition coefficient, log D of the compound at pH 7.4 by RP-HPLC method
[16] = Kinetic solubility of the compound in phosphate buffer at pH 6.5 by nephelometric method; type: physicochemical; conditions: read-out: Kinetic_solubility; how it was run: as §1
[17] = Drug uptake in Swiss mouse plasma at 100 mg/kg, po administered as single dose via gavage measured after 4 to 48 hrs by LC-MS analysis; type: ADME, organism-based; conditions: in vivo; how it was run: as §2
Schistosoma mansoni [18] = assay: Antischistosomal activity against Schistosoma mansoni Liberian cercariae measured after 72 hrs by microscopic analysis; type: functional, organism-based
How it was run: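 Newly transformed schistosomula prepared from cercariae, first screened at 10 µM as a gate. Active compounds then went through a concentration titration to derive IC50 values.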

Schistosoma mansoni [19] = assay: Antischistosomal activity against Schistosoma mansoni infected in NMRI mouse assessed as reduction in worm burden at 400 mg/kg, po administered as single dose measured after 14 days relative to control; type: functional; parameters: scale not given: the % may be the effect or the level left
[20] = Half-life in mouse at 46.3 mg/kg, po; type: ADME, organism-based; conditions: in vivo
[21] = Cmax in mouse at 46.3 mg/kg, po; type: ADME, organism-based; parameters: dose 46.3 mg/kg, route oral; conditions: in vivo

SMILES | solubility kinetic [1] [µg/mL] | CLH [2] [µL/min/mg] | CLH [3] [µL/min/mg] | IC50 (Schistosoma mansoni [4]) [µM] | IC50 (Schistosoma mansoni [5]) [µM] | Activity (Schistosoma mansoni [6]) | IC50 (HFF) [µM] | IC50 (U2OS) [µM] | IC50 (HEK293) [µM] | IC50 [7] [µM] | concentration at 48 h [9] [µM] | Cmax [10] [µM] | Tmax [11] [h] | half-life [12] [h] | AUC(0-t) [13] [µM·h] | Activity (Schistosoma mansoni [14]) [%] | chromatographic logD [15] | solubility kinetic [16] [µg/mL] | other results
O=C(Nc1ccc(F)c(C(F)(F)F)c1)Nc1ccc(F)c(C(F)(F)F)c1 | < 1.6 | 10 | 7 | 0.15 | 0.19 | Active | 57 | > 100 | > 100 | > 100 | > 1 | 31 | 4 | 11 | 394 | 40 | 4.5 | – | Drug uptake [8]: Active
O=C(Nc1ccncc1)Nc1ccncc1 | > 100 | < 7 | 188 | – | – | – | – | – | – | – | – | – | – | – | – | – | 1.3 | 12.5 to 25 (≈ 58.3 to 117 µM) | –
N#Cc1ccc(NC(=O)Nc2ccnc(C(F)(F)F)c2)cc1 | 1.6 to 3.1 (≈ 5.22 to 10.1 µM) | < 7 | < 7 | 1.9 | 3.3 | Active | > 100 | > 100 | > 100 | > 100 | – | 20 | 2 | 2.3 | 175 | 1.6 | 3 | 1.6 to 3.1 (≈ 5.22 to 10.1 µM) | –
O=C(Nc1ccc(C(=O)O)cc1)Nc1ccc(F)c(C(F)(F)F)c1 | < 1.6 | < 7 | < 7 | – | – | – | – | – | – | – | – | – | – | – | – | – | 1.5 | 12.5 to 25 (≈ 36.5 to 73 µM) | –
O=C(Nc1ccnc(C(F)(F)F)c1)Nc1ccnc(C(F)(F)F)c1 | 12.5 to 25 (≈ 35.7 to 71.4 µM) | < 7 | < 7 | 2.4 | 0.88 | Active | > 100 | > 100 | > 100 | > 100 | – | 40 | 4 | 10 | 953 | 20 | 3 | 12.5 to 25 (≈ 35.7 to 71.4 µM) | Drug uptake [17]: Active
NC(=O)c1ccc(NC(=O)Nc2ccc(F)c(C(F)(F)F)c2)cc1 | 6.3 to 12.5 (≈ 18.5 to 36.6 µM) | 28 | 22 | – | – | – | – | – | – | – | – | – | – | – | – | – | 2.7 | 6.3 to 12.5 (≈ 18.5 to 36.6 µM) | –
O=C(Nc1ccc2c(c1)OC(F)(F)O2)Nc1ccc(F)c(C(F)(F)F)c1 | < 1.6 | < 7 | < 7 | 0.21 | 0.49 | Active | 67 | > 100 | > 100 | > 100 | > 5 | 27 | – | – | 989 | 0 | 4.5 | < 1.6 | –
O=C(Nc1ccc(Cl)c(Cl)c1)Nc1ccc(Cl)c(Cl)c1 | – | – | – | – | – | – | – | – | – | – | – | – | – | – | – | 0 | – | – | IC50 (Schistosoma mansoni [18]): 0.8 µM; Activity (Schistosoma mansoni [19]): 53%; half-life [20]: 4.7 h; Cmax [21]: 4.4 µM
NC(=O)c1ccccc1NC(=O)Nc1ccc(F)c(C(F)(F)F)c1 | 1.6 to 3.1 (≈ 4.69 to 9.08 µM) | 81 | 69 | – | – | – | – | – | – | – | – | – | – | – | – | – | 3.3 | 1.6 to 3.1 (≈ 4.69 to 9.08 µM) | –
O=C(Nc1ccnc(C(F)(F)F)c1)Nc1ccc2c(c1)OC(F)(F)O2 | 3.1 to 6.3 (≈ 8.58 to 17.4 µM) | < 7 | 16 | 1.3 | 0.75 | Active | 80 | > 100 | > 100 | > 100 | > 5 | 55 | – | – | 2270 | 2.1 | 3.7 | 3.1 to 6.3 (≈ 8.58 to 17.4 µM) | –
